Calls of active or inactive are those of the source. No cut-off for these calls is given here.
How the values were obtained:
[1] = Ratio of hydroxychloroquine IC50 to compound IC50 for human HCC827 cells; assay type: functional
[2] = Antiproliferative activity against human H460 cells after 72 hrs by SRB method; assay type: functional, cell-based; conditions: NCI-H460, 72 h
Summary of the method: (§1)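 SRB growth assay: cells exposed to compounds over a 100-fold concentration range for 72 h, then cell number quantified. IC50 calculated from the curves. Means of at least 3 experiments, each run in triplicate.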

[3] = Antiproliferative activity against human BxPC3 cells after 72 hrs by SRB method; assay type: functional, cell-based; conditions: BXPC-3, 72 h; summary of the method: as §1
BXPC-3 = experiment: Ratio of hydroxychloroquine IC50 to compound IC50 for human BxPC3 cells; assay type: functional
[4] = Antiproliferative activity against human HCC827 cells after 72 hrs by SRB method; assay type: functional, cell-based; conditions: HCC827, 72 h; summary of the method: as §1
[5] = Ratio of hydroxychloroquine IC50 to compound IC50 for human H460 cells; assay type: functional
MDA-MB-231 = experiment: Cytotoxicity against human MDA-MB-231 cells after 72 hrs by MTT assay; assay type: functional, cell-based; conditions: MDA-MB-231, 72 h, pooled result: one value given for 7 cell lines, strains, targets or settings
[6] = Cytotoxicity against human C8161 cells after 72 hrs by MTT assay; assay type: functional, cell-based; conditions: C8161, 72 h
HT-29 = experiment: Cytotoxicity against human HT-29 cells after 72 hrs by MTT assay; assay type: functional, cell-based; conditions: HT-29, 72 h
[7] = Cytotoxicity against human 1205 Lu cells after 72 hrs by MTT assay; assay type: functional, cell-based
NCI-H460 [8] = experiment: Induction of apoptosis in human H460 cells at 25 to 75 uM after 24 hrs by annexin-V staining-based flow cytometry; assay type: functional, cell-based
Summary of the method: (§2)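 Apoptosis in treated H460 cells was detected by binding of APC-conjugated annexin V to surface phosphatidylserine, measured by flow cytometry. Means ± SD of 3 experiments; p < 0.05 taken as significant.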

[9] = Cytotoxicity against human LN229 cells after 72 hrs by MTT assay; assay type: functional, cell-based; conditions: LN-229, 72 h
NCI-H3122 = experiment: Inhibition of autophagy in human NCI-H3122 cells assessed as increase in punctate LC3 expression at 25 to 50 uM after 6 hrs by fluorescence microscopic analysis; assay type: functional, cell-based
Summary of the method: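 NCI-H3122 NSCLC cells transfected with a mCherry-EGFP-LC3B tandem reporter, then treated 6 h. Cells fixed and green, red and yellow fluorescent puncta examined by fluorescence microscopy.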

NCI-H460 [10] = experiment: Inhibition of autophagy in human H460 cells assessed as increase in punctate LC3 level at 10 uM by immunoblot analysis; assay type: functional, cell-based; conditions: TDE = time-dependent effect
Summary of the method: (§3)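 H460 cells treated 24 h across a concentration series, or with 10 μM compound for varying times, or at 10 μM for 24 h. Cell extracts immunoblotted with anti-LC3 to separate LC3-I from autophagosome-bound LC3-II. Actin probed as loading control.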

[11] = Inhibition of colony formation in human H460 cells at 6.5 to 100 uM treated for 24 hrs followed by incubation in drug free medium for 10 days by crystal violet staining-based assay relative to hydroxychloroquine; assay type: functional, NCI-H460
Summary of the method: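 H460 cells exposed to drug for 24 h, after which medium was replaced with drug-free medium. Colonies grew for another 10 days and were stained with crystal violet.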

NCI-H460 [12] = experiment: Inhibition of autophagy in human H460 cells assessed as increase in LC3-2 level at 10 uM after 24 hrs by immunoblot analysis
NCI-H460 [13] = experiment: Inhibition of autophagy in human H460 cells assessed as increase in punctate LC3 level after 24 hrs by immunoblot analysis; assay type: functional, cell-based; summary of the method: as §3
NCI-H460 [14] = experiment: Inhibition of autophagy in human H460 cells assessed as increase in p62 level after 24 hrs by immunoblot analysis; assay type: functional, cell-based
Summary of the method: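 H460 cells exposed 24 h to a concentration series. Extracts immunoblotted for p62, with actin as loading control.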

NCI-H460 [15] = experiment: Induction of apoptosis in human H460 cells after 24 hrs by annexin-V staining-based flow cytometry; assay type: functional, cell-based; summary of the method: as §2
Homo sapiens = species: Homo sapiens; experiment: Cmax in human at 1200 mg; assay type: ADME, organism-based; set-up: dose 1200 mg; conditions: in vivo

Row | SMILES | Ratio IC50 [1] | IC50 [2] [µM] | IC50 [3] [µM] | Ratio IC50 (BXPC-3) | IC50 [4] [µM] | Ratio IC50 [5] | other results
1 | CN(CCNCc1cn(-c2ccnc3cc(Cl)ccc23)nn1)CCNc1ccnc2cc(Cl)ccc12 | 3.9 | 16 | 8.8 | 3.9 | 18 | 3.9 | 
2 | CCN(CC)CCNc1ccc(C)c2sc3ccccc3c(=O)c12 [LUCANTHONE] |  |  |  |  |  |  | IC50 (MDA-MB-231): 5.7 µM
3 | CN(CCNCc1cn(CCc2ccccc2)nn1)CCNc1ccnc2cc(Cl)ccc12 | 3.2 | 24 | 13 | 3.2 | 15 | 3.2 | 
4 | CCN(CC)CCCC(C)Nc1ccnc2cc(Cl)ccc12 (stereo not given) [CHLOROQUINE] | 1.2 | 52 | 25 | 1.2 | 76 | 1.2 | IC50 [6]: 3.6 µM; IC50 (HT-29): 3.6 µM; IC50 [7]: 3.6 µM; Activity (NCI-H460 [8]): Active; IC50 [9]: 3.6 µM
5 | CN(CCNCc1cn(Cc2ccc(Br)cc2)nn1)CCNc1ccnc2cc(Cl)ccc12 | 5.7 | 12 | 8.7 | 5.7 | 9.3 | 5.7 | 
6 | CN(CCNCc1cn(Cc2ccc(Cl)cc2)nn1)CCNc1ccnc2cc(Cl)ccc12 | 7 | 11 | 5.8 | 7 | 7.6 | 7 | inhibition (NCI-H3122): Active; inhibition (NCI-H460 [10]): tde; Ratio [11]: >10; inhibition (NCI-H460 [12]): Active; inhibition (NCI-H460 [13]): Dose-dependent effect; Activity (NCI-H460 [8]): Active; inhibition (NCI-H460 [14]): Dose-dependent effect; Activity (NCI-H460 [15]): Dose-dependent effect
7 | CN(CCNCc1cn(CC(=O)Nc2cccc3ccc(O)cc23)nn1)CCNc1ccnc2cc(Cl)ccc12 |  | 67 |  |  | 86 |  | 
8 | CCN(CCO)CCCC(C)Nc1ccnc2cc(Cl)ccc12 (stereo not given) [HYDROXYCHLOROQUINE] |  | 74 | 33 |  | 65 |  | inhibition (NCI-H3122): Active; inhibition (NCI-H460 [10]): tde; inhibition (NCI-H460 [12]): Active; Cmax (Homo sapiens): 7 µM; inhibition (NCI-H460 [13]): Dose-dependent effect; Activity (NCI-H460 [8]): Active; inhibition (NCI-H460 [14]): Dose-dependent effect
9 | CN(CCNCc1cn(C(C)(C)C)nn1)CCNc1ccnc2cc(Cl)ccc12 |  | 79 | 39 |  | 56 |  | 
10 | CN(CCNCc1cn(CCC(=O)Nc2ccccn2)nn1)CCNc1ccnc2cc(Cl)ccc12 |  | > 200 |  |  | > 200 |  | 
11 | CN(CCNCc1cn(-c2ccccc2)nn1)CCNc1ccnc2cc(Cl)ccc12 | 2.9 | 25 | 10 | 2.9 | 26 | 2.9 | 
12 | C#CCNCCN(C)CCNc1ccnc2cc(Cl)ccc12 |  | 69 |  |  | 105 |  | 
13 | CN(CCNCc1cn(-c2ccc(F)cc2)nn1)CCNc1ccnc2cc(Cl)ccc12 | 2.8 | 34 | 12 | 2.8 | 19 | 2.8 | 
14 | CN(CCNCc1cn(-c2cccc(Cl)c2)nn1)CCNc1ccnc2cc(Cl)ccc12 | 4.7 | 17 | 12 | 4.7 | 9.4 | 4.7 | 
15 | CN(CCNc1ccnc2cc(Cl)ccc12)Cc1cn(-c2ccnc3cc(Cl)ccc23)nn1 | 2.7 | 29 | 16 | 2.7 | 18 | 2.7 | 
16 | CN(CCNCc1cn(Cc2nc3ccccc3[nH]2)nn1)CCNc1ccnc2cc(Cl)ccc12 |  | 120 |  |  | 164 |  | 
17 | CN(CCNCc1cn(-c2ccccc2Cl)nn1)CCNc1ccnc2cc(Cl)ccc12 | 4 | 20 | 11 | 4 | 12 | 4 | 
18 | CN(CCNCc1cn(CCc2c[nH]c3ccccc23)nn1)CCNc1ccnc2cc(Cl)ccc12 | 6 | 12 | 7.6 | 6 | 8.5 | 6 | 
19 | CN(CCNCc1cn(-c2nc3ccccc3[nH]2)nn1)CCNc1ccnc2cc(Cl)ccc12 | 2.1 | 33 | 16 | 2.1 | 32 | 2.1 | 
20 | CN(CCNCc1cn(CCCn2nn[nH]c2=O)nn1)CCNc1ccnc2cc(Cl)ccc12 |  | > 200 |  |  | > 200 |  | 
21 | CN(CCNCc1cn(Cc2ccccc2)nn1)CCNc1ccnc2cc(Cl)ccc12 | 3.1 | 32 | 9.7 | 3.1 | 16 | 3.1 | 
22 | Clc1ccc2c(NCCNCc3cn(-c4ccnc5cc(Cl)ccc45)nn3)ccnc2c1 | 3.2 | 21 | 14 | 3.2 | 16 | 3.2 | 
23 | CN(CCNCc1cn(CC(=O)O)nn1)CCNc1ccnc2cc(Cl)ccc12 |  | > 200 |  |  | > 200 |  | 
24 | CN(CCNCc1cn(-c2ccc(Br)cc2)nn1)CCNc1ccnc2cc(Cl)ccc12 | 5 | 15 | 7.9 | 5 | 11 | 5 | 
25 | CN(CCNCc1cn(Cc2nc3cc(Cl)ccc3[nH]2)nn1)CCNc1ccnc2cc(Cl)ccc12 |  | 59 | 44 |  | 65 |  | 
26 | CN(CCNCc1cn(CCn2c(=O)[nH]c3ccccc3c2=O)nn1)CCNc1ccnc2cc(Cl)ccc12 |  | 147 |  |  | > 200 |  | 
27 | CN(CCNCc1cn(-c2ccc(Cl)cc2)nn1)CCNc1ccnc2cc(Cl)ccc12 | 5.2 | 14 | 9.1 | 5.2 | 9.5 | 5.2 | 
28 | Clc1ccc2c(-n3cc(CNCc4cn(-c5ccnc6cc(Cl)ccc56)nn4)nn3)ccnc2c1 |  | 70 | 78 |  | 72 |  | 
29 | CN(CCNCc1cn(CCCO)nn1)CCNc1ccnc2cc(Cl)ccc12 |  | > 200 |  |  | > 200 |  | 
